From ChEMBL document CHEMBL3616399, “Design, synthesis, and structure-activity relationship studies of novel thienopyrrolidone derivatives with strong antifungal activity against Aspergillus fumigates” (Eur J Med Chem, 2015) come the findings set out here.

In brackets after ≈: the same amount, converted by molar mass.

One series relates to Cryptococcus neoformans. The series can be described thus: Antifungal activity against Cryptococcus neoformans 32609 after 72 hrs by serial dilution method. The format is functional. The conditions noted are these: Cryptococcus neoformans, 32609, 72 h. In outline: (§1)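 MIC by broth serial dilution per NCCLS/CLSI (M27-A3 yeasts, M38-A2 filamentous) in 96-well plates; ATCC strains plus clinical isolates; C. parapsilosis 22019 run as quality-control strain in every assay. Compounds dissolved in DMSO, serially diluted in growth medium; incubation 35 °C; MIC read at 24 h (Candida), 48 h (A. fumigatus), 72 h (C. neoformans).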

For another series, the system named is Aspergillus fumigatus. Description: Antifungal activity against Aspergillus fumigatus 7544 after 48 hrs by serial dilution method. The format is functional. The conditions noted are these: Aspergillus fumigatus, 7544, 48 h. The method in brief:
as §1

In the next series the test system is Candida parapsilosis. The series can be described thus: Antifungal activity against Candida parapsilosis 22019 after 24 hrs by serial dilution method. The format is functional. The note with it: Lodderomyces parapsilosis, 22019, 24 h. In outline: as §1
For a further series, the system named is Liver microsome. Description: Intrinsic clearance in human liver microsomes assessed per mg of protein at 0.1 uM measured up to 60 mins by MS analysis. The conditions noted are these: 1 h.
Another series relates to Nakaseomyces glabratus. The series can be described thus: Antifungal activity against Candida glabrata 537 after 24 hrs by serial dilution method. The format is functional. The note with it: Nakaseomyces glabratus, 537, 24 h. The method in brief: as §1
For series [1], the system named is Candida albicans. The series can be described thus: Antifungal activity against Candida albicans Y0109 after 24 hrs by serial dilution method. The format is functional. The note with it: Y0109, 24 h. In outline:
as §1

For series [2], the system named is Candida albicans. Description: Antifungal activity against Candida albicans SC5314 after 24 hrs by serial dilution method. The format is functional. The note with it: SC5314, 24 h. The method in brief: as §1

Take `C[C@@H](N1Cc2cc(Br)sc2C1=O)[C@](O)(Cn1cncn1)c1ccc(F)cc1F`: the MIC came to 0.0625 µg/mL (≈ 0.133 µM) against Cryptococcus neoformans; 0.25 µg/mL (≈ 0.533 µM) in the series on Aspergillus fumigatus; 0.0156 µg/mL (≈ 0.0332 µM) in the series on Candida parapsilosis; 0.0625 µg/mL (≈ 0.133 µM) in the series on Nakaseomyces glabratus; 0.0156 µg/mL (≈ 0.0332 µM) in the series with Candida albicans [1]; 0.0156 µg/mL (≈ 0.0332 µM) in the series with Candida albicans [2]. In addition, the CLH with Liver microsome turned out to be 5 µL/min/mg.
As for `C[C@@H](N1Cc2cc(-c3ccc(Cl)cc3)sc2C1=O)[C@](O)(Cn1cncn1)c1ccc(F)cc1F`, the MIC came out at 0.0625 µg/mL (≈ 0.125 µM) in the series on Cryptococcus neoformans; 8 µg/mL (≈ 16 µM) in the series on Aspergillus fumigatus; 0.0625 µg/mL (≈ 0.125 µM) with Candida parapsilosis; 0.0625 µg/mL (≈ 0.125 µM) in the series on Nakaseomyces glabratus; 0.0156 µg/mL (≈ 0.0311 µM) against Candida albicans [1]; 0.0156 µg/mL (≈ 0.0311 µM) against Candida albicans [2].
Take `COc1ccc(-c2cc3c(s2)C(=O)N([C@H](C)[C@](O)(Cn2cncn2)c2ccc(F)cc2F)C3)cc1`: the MIC worked out at 0.0625 µg/mL (≈ 0.126 µM) in the series with Cryptococcus neoformans; 4 µg/mL (≈ 8.06 µM) against Aspergillus fumigatus; 0.0625 µg/mL (≈ 0.126 µM) with Candida parapsilosis; 0.0625 µg/mL (≈ 0.126 µM) against Nakaseomyces glabratus; 0.0156 µg/mL (≈ 0.0314 µM) with Candida albicans [1]; 0.0156 µg/mL (≈ 0.0314 µM) in the series with Candida albicans [2].
As to `C[C@@H](N1Cc2cc(-c3cccc(C#N)c3)sc2C1=O)[C@](O)(Cn1cncn1)c1ccc(F)cc1F`, the MIC against Cryptococcus neoformans stood at 0.125 µg/mL (≈ 0.254 µM); against Aspergillus fumigatus it was 4 µg/mL (≈ 8.14 µM); with Candida parapsilosis, 0.125 µg/mL (≈ 0.254 µM); against Nakaseomyces glabratus, 0.125 µg/mL (≈ 0.254 µM); in the series with Candida albicans [1] it was 0.0625 µg/mL (≈ 0.127 µM); with Candida albicans [2] it was 0.0625 µg/mL (≈ 0.127 µM).
For the molecule `C[C@@H](N1CCc2nc(-c3cncnc3)sc2C1)[C@](O)(Cn1cncn1)c1ccc(F)cc1F`, the minimum inhibitory concentration (MIC) was found to be 0.0625 µg/mL (≈ 0.133 µM) against Cryptococcus neoformans; 2 µg/mL (≈ 4.26 µM) with Aspergillus fumigatus; 0.0625 µg/mL (≈ 0.133 µM) in the series with Candida parapsilosis; 0.0625 µg/mL (≈ 0.133 µM) against Nakaseomyces glabratus; 0.0625 µg/mL (≈ 0.133 µM) against Candida albicans [1]; 0.0312 µg/mL (≈ 0.0666 µM) against Candida albicans [2].
Regarding `COc1ncc(-c2cc3c(s2)C(=O)N([C@H](C)[C@](O)(Cn2cncn2)c2ccc(F)cc2F)C3)cn1`, the minimal inhibitory concentration (MIC) worked out at 0.0625 µg/mL (≈ 0.125 µM) against Cryptococcus neoformans; 4 µg/mL (≈ 8.02 µM) in the series with Aspergillus fumigatus; 0.0625 µg/mL (≈ 0.125 µM) with Candida parapsilosis; 0.25 µg/mL (≈ 0.501 µM) with Nakaseomyces glabratus; 0.0625 µg/mL (≈ 0.125 µM) in the series on Candida albicans [1]; 0.0625 µg/mL (≈ 0.125 µM) against Candida albicans [2].
Regarding `COc1ccc(-c2cc3c(s2)CN([C@H](C)[C@](O)(Cn2cncn2)c2ccc(F)cc2F)C3=O)cn1`, the MIC was 0.0156 µg/mL (≈ 0.0314 µM) in the series on Cryptococcus neoformans; 64 µg/mL (≈ 129 µM) with Aspergillus fumigatus; 0.0156 µg/mL (≈ 0.0314 µM) in the series on Candida parapsilosis; 0.0156 µg/mL (≈ 0.0314 µM) against Nakaseomyces glabratus; 0.0156 µg/mL (≈ 0.0314 µM) against Candida albicans [1]; 0.0156 µg/mL (≈ 0.0314 µM) in the series on Candida albicans [2].
As to `C[C@@H](N1CCc2sc(-c3ccncc3)cc2C1)[C@](O)(Cn1cncn1)c1ccc(F)cc1F`, the MIC with Cryptococcus neoformans was 0.5 µg/mL (≈ 1.07 µM); in the series with Aspergillus fumigatus it was greater than 32 µg/mL; in the series with Candida parapsilosis it was 0.5 µg/mL (≈ 1.07 µM); in the series with Nakaseomyces glabratus it was 4 µg/mL (≈ 8.56 µM); against Candida albicans [1], 0.5 µg/mL (≈ 1.07 µM); in the series with Candida albicans [2], 0.25 µg/mL (≈ 0.535 µM).
